# This is one part of a sample in which hits are shown more often than they occur.
# S1P3 antagonist: S1P3 receptor antagonists, primary screen, cell-based | Sphingosine 1-phosphate receptor 3 (Homo sapiens), Q99500 | CHO S1P3 NFAT-BLA reporter, FRET fluorescence, antagonist mode | inhibition, % at 4.98 µM | 170,000 tested, 0.27% active | AID 485, 2006;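 active means inhibition above the plate cutoff, the mean inhibition of test wells on that plate plus 3 SD, cut at about 28% in these data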;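 further: cells challenged with S1P at its EC80 of 0.8 µM; blue over green emission ratio from cleaved BLA substrate after 4 h stimulation; 0% = S1P-stimulated wells and 100% = unstimulated DMSO-only wells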
# Target sequence (Q99500 whole entry, looked up): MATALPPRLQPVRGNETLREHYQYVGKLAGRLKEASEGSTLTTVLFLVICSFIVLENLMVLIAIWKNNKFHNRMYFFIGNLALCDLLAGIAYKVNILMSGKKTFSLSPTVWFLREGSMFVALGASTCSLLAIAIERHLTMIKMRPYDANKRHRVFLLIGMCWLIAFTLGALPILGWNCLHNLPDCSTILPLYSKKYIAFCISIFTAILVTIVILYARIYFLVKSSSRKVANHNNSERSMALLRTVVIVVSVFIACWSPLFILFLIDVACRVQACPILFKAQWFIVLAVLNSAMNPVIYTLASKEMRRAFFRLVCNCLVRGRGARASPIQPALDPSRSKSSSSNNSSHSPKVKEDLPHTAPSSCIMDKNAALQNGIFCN
# S1P4 antagonist: S1P4 receptor antagonists, primary screen, cell-based; Sphingosine 1-phosphate receptor 4 (Homo sapiens), O95977; S1P4-expressing cells, antagonist mode, reporter read-out; inhibition, % at 4.98 µM; 220,000 tested, 0.26% active; AID 1510, 2009; in the data active means inhibition above about 29%;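 further: 0% = wells stimulated with agonist and 100% = vehicle wells without agonist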
# S1P4 ag: S1P4 receptor agonists, primary screen, cell-based. Sphingosine 1-phosphate receptor 4 (Homo sapiens), O95977. S1P4-expressing cell line, agonist reporter assay. activation, % at 4.98 µM. 220,000 tested, 0.35% active. AID 1509, 2009; in the data active means activation above about 11%;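 further: 0% = DMSO vehicle and 100% = reference agonist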
# MDM2 E3 inh: MDM2-luciferase reporter signal enhancers, primary screen, MDM2 E3 ligase inhibitor project, cell-based, luminescence, 1536-well; cell-based MDM2 ubiquitination luciferase reporter, 2 h; 0 = plate control, 100 = twice control, blank-subtracted; 210,000 tested, 0.11% active; E3 ubiquitin-protein ligase Mdm2 (Homo sapiens), Q00987; AID 1230, 2008; signal enhancement, % at 5 µM;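 active means signal enhancement of 30% or more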;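 further: luminescence tracks abundance of the self-degrading MDM2-luciferase fusion protein; higher signal means inhibition of MDM2 E3 ligase activity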
#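 Material: stable MDM2–luciferase fusion reporter cells / Quantity: 2000 cells/well / Dosing: single 5 µM compound dose, 0.2% final DMSO / Buffer or medium: DMEM / Schedule: 4 h cell settling then 2 h compound exposure, 37 °C / Detection: luminescence with SteadyLite reagent, 15 min at room temperature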
# Lmaj promast: Leishmania major promastigote growth inhibition, primary screen. 200,000 tested, 9% active. AID 1063, 2008. inhibition, % at 10 µM. Leishmania major promastigotes, resazurin fluorescence viability; in the data active means inhibition above about 50%;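 further: promastigotes grown with compound for 44 hours at 28 °C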
# Starred values were filed as active, the others as inactive; x = no result shown.
SMILES,S1P3 antagonist,S1P4 antagonist,S1P4 ag,MDM2 E3 inh,Lmaj promast
CCn1c2ccccc2c2cc(/C=N/NC(=O)c3ccc(O)cc3)ccc21,1,-9,2,-3,67*
CCOc1ccc(C(=O)NN2C(=O)C3C4C=CC(O4)C3C2=O)cc1 (stereo unspecified),x,-8,1,8,-4
COc1cc2c(cc1OC)CN(C(=S)Nc1ccc(OC(F)F)cc1)CC2,7,-8,2,-6,-1
O=C(c1ccccc1)c1ccc2nc(-c3ccc(NC(=O)c4ccccc4Br)cc3)[nH]c2c1,x,8,0,-11,97*
COc1cc(OC)c(-c2cc(C(=O)O)ccc2OC)c(OC)c1,1,-3,-1,6,-7
CCOC(=O)C1(CCOc2ccccc2)CCN(Cc2cccn2-c2cccnc2)CC1,14,-7,-1,-15,35
Cc1ccccc1C(=O)Nc1ccc(-c2nc3ccc(C(=O)c4ccccc4)cc3[nH]2)cc1,x,1,-2,-17,98*
COc1ccccc1N(C(=O)c1ccncc1)c1nc(-c2ccc([N+](=O)[O-])cc2)cs1,-3,14,1,-8,99*
Cc1cc(C)c(C)c(OCCOCCN2CCOCC2)c1,-30,-22,0,0,55*
Cc1cc(OCCNCCO)cc(C)c1Cl,27,4,-2,15,66*
Cc1ccc(C(=O)N(Cc2cccnc2)Cc2cc3cc(C)ccc3n3nnnc23)cc1,-8,-12,0,-5,96*
CN(C)C(C)(C)C#CCC(c1ccccc1)c1ccccc1,-3,-14,2,11,100*
CC(C)(C)n1nnnc1C(c1ccc(C#N)cc1)N1CCCC2(CCCCC2)C1 (stereo unspecified),-169,11,0,-12,78*
COc1cc(C(=O)NCc2cccc3ccccc23)cc(Cl)c1OC,x,-13,0,-4,46
Fc1ccc(C(c2nnnn2CCc2ccccc2)N2CCCc3ccccc32)cc1 (stereo unspecified),x,19,-1,-19,76*
COc1ccc(S(=O)(=O)c2nnn(-c3cccc(Cl)c3)c2N)cc1,-26,17,-1,-7,-1
CC(C)NC(=O)CN(c1cccc([N+](=O)[O-])c1)S(=O)(=O)c1ccccc1,-6,-20,-2,-21,-3
CC1CCCN(c2nc3ccccc3nc2C(C#N)C(=O)OC2CCCCC2)C1 (stereo unspecified),-35,-18,-1,-12,61*
Cc1ccc(Nc2c(-c3ccccc3)nc3cnccn23)cc1,2,23,0,-24,19
O=C(CCCc1c[nH]c2ccccc12)Nc1ccc2ccccc2c1,22,2,-1,2,52*
S=C1CCC(c2ccc(Br)cc2)=NN1c1ccccc1,-4,-27,0,-9,x
O=C(Nc1nccs1)c1c(O)c2cccc3c2n(c1=O)CCC3,-15,-8,1,1,96*
NNC(=O)c1cc2cc3ccccc3nc2s1,-12,3,-2,-12,36
O=C(CC1Nc2ccccc2NC1=O)Nc1cc(Cl)cc(Cl)c1 (stereo unspecified),x,-26,-1,0,51*
COc1cccc(OC)c1C(=O)Oc1ccc2c(c1)O/C(=C\c1ccncc1)C2=O,-2,-14,1,2,94*
SMILES,S1P3 antagonist,S1P4 antagonist,S1P4 ag,MDM2 E3 inh,Lmaj promast
COc1ccc(NC(=S)N(CCc2ccc(OC)c(OC)c2)Cc2ccccn2)cc1,7,-20,1,-22,7
COC(=O)c1c(S(C)(=O)=O)nc(-c2ccccc2)[nH]c1=O,-20,19,1,1,-3
Cc1ccc(C(=O)Nc2ccc(C)c(S(=O)(=O)Nc3ccccc3Cl)c2)s1,5,2,-1,-8,84*
Cc1cc(OCc2nc(-c3ccc(NC(=O)c4cccnc4)cc3)no2)ccc1Cl,x,-18,0,-15,-4
Cc1cc(N(CC(=O)NC(C)C)S(C)(=O)=O)ccc1Br,-9,-6,2,-9,11
COc1ccc(Nc2nnc(-c3ccc(C)cc3)c3ccccc23)cc1C(=O)N1CCCCC1,4,-8,4,-2,66*

# Bioassay records (PubChem BioAssay)
